Screening results deposited in PubChem BioAssay by The Scripps Research Institute Molecular Screening Center.
Most compounds without a hit are left out; they make up all but 1.9% or so of the library.
sPLA2-III inh = human group III sPLA2 inhibitors, primary screen, biochemical, QFRET, BODIPY PC-A2 liposome substrate | Group 3 secretory phospholipase A2 (Homo sapiens), Q9NZ20 | QFRET BODIPY PC-A2 liposome hydrolysis, fluorescence | inhibition, % at 12.2 µM | hit rate 0.56% among 370,000 | AID 743126, 2013;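 active means inhibition above mean plus 3 SD of compounds lying within the high and low control bounds, cut at about 19% in these data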;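 further: 0% = median of test compound wells and 100% = no enzyme DMSO wells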
Target sequence (Q9NZ20 whole entry, looked up): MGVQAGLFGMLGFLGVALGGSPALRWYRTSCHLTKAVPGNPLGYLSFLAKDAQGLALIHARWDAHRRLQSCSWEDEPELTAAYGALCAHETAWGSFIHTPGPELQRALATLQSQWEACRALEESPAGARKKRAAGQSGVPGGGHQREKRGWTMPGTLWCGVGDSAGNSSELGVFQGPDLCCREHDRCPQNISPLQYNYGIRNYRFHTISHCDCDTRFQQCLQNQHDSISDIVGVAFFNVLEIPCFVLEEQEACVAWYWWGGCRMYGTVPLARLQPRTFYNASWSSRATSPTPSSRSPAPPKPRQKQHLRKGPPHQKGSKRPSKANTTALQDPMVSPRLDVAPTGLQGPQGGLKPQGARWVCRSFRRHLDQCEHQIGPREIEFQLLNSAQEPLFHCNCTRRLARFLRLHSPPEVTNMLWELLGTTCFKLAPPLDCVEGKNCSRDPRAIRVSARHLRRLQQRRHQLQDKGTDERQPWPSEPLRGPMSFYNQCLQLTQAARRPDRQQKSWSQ
ASAP1 inh = inhibitors of human ASAP1 ArfGAP activity, primary screen, biochemical, fluorescence polarization; hit rate 0.19% among 360,000; ASAP1-stimulated ARF1 GTP hydrolysis, GDP FP detection; Arf-GAP with SH3 domain, ANK repeat and PH domain-containing protein 1 (Homo sapiens), …; inhibition, % at 16.5 µM; in the data active means inhibition above about 25%;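 further: 0% = vehicle with enzyme and substrate and 100% = no enzyme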
PLCb3 inh = human PLC-beta3 inhibitors, primary screen, biochemical, fluorescence; 1-phosphatidylinositol 4,5-bisphosphate phosphodiesterase beta-3 (Homo sapiens), Q01970; Purified PLC-beta3, fluorogenic substrate; inhibition, % at 12.2 µM; hit rate 0.18% among 370,000; AID 720704, 2013;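 further: 0% = median of compound wells on plate and 100% = full blocker control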
PLC-gamma1 inh = PLC-gamma1 enzyme inhibitors, primary screen, biochemical, fluorescence, purified enzyme; fluorogenic substrate; inhibition, % at 12.2 µM; 1-phosphatidylinositol 4,5-bisphosphate phosphodiesterase gamma-1 (Homo sapiens), P19174; hit rate 0.84% among 370,000; in the data active means inhibition above about 9.5%
ARFGAP1 inhibitor = inhibitors of rat ARFGAP1 GAP activity, primary screen, biochemical, fluorescence polarization, GDP tracer. ADP-ribosylation factor GTPase-activating protein 1 (Rattus norvegicus), Q62848. Arfgap1-stimulated ARF1 GTP hydrolysis, GDP FP detection. inhibition, % at 16.5 µM. hit rate 0.26% among 360,000. AID 651572, 2012;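 active means inhibition above a per-plate limit, mean inhibition of low control wells plus 3 SD, cut at about 25% in these data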;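 further: 0% = DMSO wells with enzyme and 100% = wells lacking Arfgap1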
Target sequence (Q62848 1-136 limits assumed): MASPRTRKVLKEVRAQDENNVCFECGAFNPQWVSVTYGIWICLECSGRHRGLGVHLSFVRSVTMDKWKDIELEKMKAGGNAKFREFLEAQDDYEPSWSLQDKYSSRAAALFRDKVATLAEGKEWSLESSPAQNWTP
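Repeats: one replicate per compound; assay system: rat Arfgap1 catalytic domain, aa 1-136; times: enzyme reaction 120 min at 25 °C after 20 min preincubation; detection: FP of antibody-bound GDP Alexa 633 tracer, ex 620/em 688 nm; benchmarks: high control wells lacking Arfgap1, low control full reaction with DMSO; reagent: human ARF1(Δ1-17)-GTP substrate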
PLCg1 ctr = PLC-gamma1 enzyme inhibitors, counter-screen for PLC-beta3 inhibitor project, biochemical, fluorescence; shares compounds with PLC-gamma1 inh; purified PLC-gamma1, fluorogenic substrate; inhibition, % at 12.3 µM; hit rate 3.1% among 3,300; in the data active means inhibition above about 9.5%
PLCb3 confirm = PLC-beta3 inhibitor confirmation, biochemical, fluorescence, purified enzyme; shares compounds with PLC-gamma1 inh; fluorogenic substrate fluorescence; inhibition, % at 12.3 µM; hit rate 1% among 3,300
* = called active by the depositor; i = inactive; . = no result shown. Unless noted, no stated cut-off is given here; in the data, active means inhibition above about 11%; inactive means the rest.

SMILES	sPLA2-III inh	ASAP1 inh	PLCb3 inh	PLC-gamma1 inh	ARFGAP1 inhibitor	PLCg1 ctr	PLCb3 confirm
COc1ccc(Cl)cc1C(=O)NCc1ccco1	2	-3	-5	13*	-10	-5	-1
O=C(NCCCN1CCCC1=O)Nc1ccccc1F	8	6	-6	11*	17	-5	0
COC(=O)[C@]12C[C@H](CC(=O)N3CCN(C(=O)C4CC4)CC3)C(=O)N(CCc3ccc(OC)c(OC)c3)C1=C[C@H](C1CCCC1)O[C@@H]2C	2	.	-4	2	.	.	.
O=C(CSCC(=O)Nc1nc(-c2ccc3c(c2)OCO3)cs1)Nc1nccs1	9	9	-8	-3	-4	.	.
C/C(=N\NC(=O)c1nn(C)c(C)c1Br)c1ccc(NC(=O)c2ccoc2C)cc1	13	7	0	1	5	.	.
Cc1cc2nc(CCN(Cc3cccnc3)C(=S)Nc3ccc(F)cc3)[nH]c2cc1C	2	8	2	12*	4	-3	-6
Cc1ccc(C)c(N2CCN(S(=O)(=O)c3ccc4[nH]c(=O)c(=O)[nH]c4c3)CC2)c1	-10	9	0	17*	-2	-1	-4
CCOC(=O)C1=C(C(=O)OCC)C2N(Cc3ccc(C#N)cc3)c3ccccc3[C@@]23C[C@@H](C(=O)OC)N(S(=O)(=O)c2c(C)noc2C)C3=N1 (stereo not given in full)	5	8	-3	-1	-4	.	.
COc1ccc(CC(=O)NNC(=O)c2ccccn2)cc1	0	5	-4	0	-11	.	.
COC(=O)c1cccc(OCCCN2CCC(C(O)(c3ccccc3)c3ccccc3)CC2)c1	-22	5	5	9.7*	18	-2	-5
Cc1ccccc1NC1=C/C(=N\S(=O)(=O)c2ccc(C(=O)O)cc2)c2ccccc2C1=O	-4	12	9	25*	-13	20*	4
COc1cccc(C=NNC(=O)C(C)SC(C)C(=O)NN=Cc2cccc(OC)c2)c1 (stereo not given)	0	-9	4	0	-12	.	.
CC1=NN(Cc2ccccc2)C(=O)C1	-1	14	7	13*	3	-5	-3
Cc1cc(C(=O)N/N=C/c2ccc(O)c([N+](=O)[O-])c2)n[nH]1	6	14	5	10*	4	-1	5
O=C1NC(=S)SC1=C1CCCC1	6	-16	4	26*	-6	16*	-2
CC(C)(c1ccccc1)c1ccc(OCCCN2CCNCC2)cc1	10	9	3	-1	12	.	.
CCOC(=O)c1cc(=O)c2c([N+](=O)[O-])ccc(OC)c2o1	1	-12	5	9.6*	1	-5	-3
CCC(C)NC(=O)CNc1nnnn1-c1ccccc1 (stereo not given)	-2	.	1	-1	.	.	.
CCOC(=O)NC(=O)c1cn(Nc2ccccc2)c(=O)[nH]c1=O	1	4	-3	10*	-3	0	0
CCOc1ccccc1NC(=O)COn1nnc2ccccc21	8	2	4	11*	-10	-4	-7
CN(C)c1ccc(/C=C/c2cccc[n+]2[O-])cc1	-3	2	i	i	-4	.	.
c1ccc2c(c1)-c1nc3ccccc3cc1C2N1CCCCC1 (stereo not given)	-15	5	-29	-28	9	.	.
CC(C)(C)c1cccc(N/C(=C\C(=O)c2ccccc2)c2ccccc2)c1	0	5	8	3	10	.	.
CCN(CC)S(=O)(=O)c1cccc(C(=O)N/N=C/c2cc(OC)c(O)c(OC)c2)c1	-9	11	-3	1	1	.	.
CC(C)NC(=O)C1(C)CCCN1Cc1ccccc1C#N (stereo not given)	1	4	8	11*	-4	-6	-2
SMILES	sPLA2-III inh	ASAP1 inh	PLCb3 inh	PLC-gamma1 inh	ARFGAP1 inhibitor	PLCg1 ctr	PLCb3 confirm
COc1ccc(/C=N/Nc2nnc(C)n2N)cc1OC(C)=O	1	1	0	11*	13	-8	-2
CC(=O)c1c(C)n(CC(=O)NCc2ccc3c(c2)OCO3)c2ccccc12	2	11	-5	11*	10	-7	-2
COC(=O)[C@H]1C[C@@]2(C#N)c3ccccc3N(C(=O)OC(C)(C)C)[C@H]2N1C(=O)OC(C)(C)C	6	.	2	0	.	.	.
COc1cccc(/C=C2/SC(=S)N(CCCC(=O)Nc3ccc(O)cc3)C2=O)c1	-36	2	-8	0	16	.	.
Cc1[nH]c2ccccc2c1CC(=O)Nc1ccc(Nc2cccnc2)c(-c2ccc(Cl)c(Cl)c2)c1	-9	11	-18	-16	18	.	.
CCCOc1ccc(C(=O)Nc2ccc(N(C)C)cc2)cc1	14	-2	-7	-3	-3	.	.
COc1ccc2c(c1)CNC2CS(=O)(=O)NCCc1ccccc1 (stereo not given)	0	.	-34	-26	.	.	.
CC(C)C[C@H]1COc2ccc(Cl)cc2S(=O)(=O)N1Cc1cn(Cc2ccc(C(F)(F)F)cc2)nn1	5	.	4	0	.	.	.
CSC[C@H]1CN(c2ccccc2)C(=O)[C@@H]1CC(=O)Nc1ccccc1	-7	-8	9	9.5*	2	-6	-1
Cc1cc(C)c(CSc2nnnn2-c2ccc(C(=O)O)cc2)c(C)c1	-18	-10	-2	12*	4	-4	-5
CCN1C(=O)c2ccccc2S(=O)c2ccc(C(=O)N3CCCCCC3)cc21 (stereo not given)	-1	1	11*	6	-6	-6	-4
Cc1nn(-c2ccccc2)c(C)c1/C=N/NC(=O)c1cc(C(C)(C)C)[nH]n1	-7	3	1	2	-4	.	.
C=CCN1[C@H](C)COc2cc(N3CCCC3)ccc2S1(=O)=O	4	.	-2	-3	.	.	.
O=C(c1ccc2c(c1)OCO2)N1CCC(Oc2cccnc2)CC1	12	.	-4	0	.	.	.
